ChEMBL document CHEMBL4689842, “EUbOPEN Chemogenomics Library wave 1” (2021)

Test system: HEK-293T
Assay: Multiplex assay against HEK293T;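 on Population Tubulin-Different-Phenotype (%): share of the cells with healthy nuclei that show this phenotype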
Assay type: toxicity, cell-based
Conditions: human
How it was run: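 With compound added, live cells were imaged on a CQ1 microscope at 37°C and 5% CO2; staining with Hoechst33342, BioTracker Green Microtubule Cytoskeleton Dye, MitoTracker Red and Annexin V Alexa Fluor 680 had been done at seeding. The CellPathfinder machine-learning gating scheme split cells into Hoechst high-intensity objects or normal cells, normal cells into healthy, pyknosed or fragmented nuclei, and pyknosed cells into mitotic or apoptotic. The tubulin, mitochondrial-mass and membrane-permeability phenotypes are per cents of healthy-nucleus cells.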

[1] = 12 h, 1 µM, compound concentration 1 uM, replicate 1
[2] = 12 h, 1 µM, compound concentration 1 uM, replicate 2
[3] = 12 h, 10 µM, compound concentration 10 uM, replicate 1
[4] = 12 h, 10 µM, compound concentration 10 uM, replicate 2
[5] = 24 h, 1 µM, compound concentration 1 uM, replicate 1
[6] = 24 h, 1 µM, compound concentration 1 uM, replicate 2
[7] = 24 h, 10 µM, compound concentration 10 uM, replicate 1
[8] = 24 h, 10 µM, compound concentration 10 uM, replicate 2
[9] = 48 h, 1 µM, compound concentration 1 uM, replicate 1
[10] = 48 h, 1 µM, compound concentration 1 uM, replicate 2
[11] = 48 h, 10 µM, compound concentration 10 uM, replicate 1
[12] = 48 h, 10 µM, compound concentration 10 uM, replicate 2

For `O=c1cc(N2CCOCC2)oc2c(-c3cccc4c3sc3ccccc34)cccc12`, the “Population Apoptotic (%)” value [1] was 46%, the “Population Fragmented Nuclei (%)” value [1] was 7% and the “Population Hoechst High Intensity Objects (%)” value [1] was 12%. For the same compound, the “Population Membrane Permeable-Phenotype (%)” value [1] was 3%, the “Population Mitochondria Different-Phenotype (%)” value [1] was 92% and the “Population Mitotic Cells (%)” value [1] was 53%. For the same compound, the “Population Normal (%)” value [1] was 87%, the “Population Pyknosed Nuclei (%)” value [1] was 52% and the “Population Tubulin-Different-Phenotype (%)” value [1] was 58%. For the same compound, the “Total Cell Count” value [1] was 283, the “Population Apoptotic (%)” value [2] was 14% and the “Population Fragmented Nuclei (%)” value [2] was 5%. The “Population Healthy Nuclei (%)” value [2] was 40%, the “Population Hoechst High Intensity Objects (%)” value [2] was 4% and the “Population Membrane Permeable-Phenotype (%)” value [2] was 1%. For the same compound, the “Population Mitochondria Different-Phenotype (%)” value [2] was 20%, the “Population Mitotic Cells (%)” value [2] was 85% and the “Population Normal (%)” value [2] was 95%. For the same compound, the “Population Pyknosed Nuclei (%)” value [2] was 53%, the “Population Tubulin-Different-Phenotype (%)” value [2] was 19% and the “Total Cell Count” value [2] was 224. The “Population Apoptotic (%)” value [3] was 61%, the “Population Fragmented Nuclei (%)” value [3] was 16% and the “Population Healthy Nuclei (%)” value [3] was 14%. For the same compound, the “Population Hoechst High Intensity Objects (%)” value [3] was 14%, the “Population Membrane Permeable-Phenotype (%)” value [3] was 8% and the “Population Mitochondria Different-Phenotype (%)” value [3] was 100%. The “Population Mitotic Cells (%)” value [3] was 38%, the “Population Normal (%)” value [3] was 85% and the “Population Pyknosed Nuclei (%)” value [3] was 68%. The “Population Tubulin-Different-Phenotype (%)” value [3] was 91%, the “Total Cell Count” value [3] was 192 and the “Population Apoptotic (%)” value [4] was 49%. The “Population Fragmented Nuclei (%)” value [4] was 8%, the “Population Healthy Nuclei (%)” value [4] was 7% and the “Population Hoechst High Intensity Objects (%)” value [4] was 6%. The “Population Mitochondria Different-Phenotype (%)” value [4] was 91%, the “Population Mitotic Cells (%)” value [4] was 50% and the “Population Normal (%)” value [4] was 93%. The “Population Pyknosed Nuclei (%)” value [4] was 83%, the “Population Tubulin-Different-Phenotype (%)” value [4] was 83% and the “Total Cell Count” value [4] was 172. The “Population Apoptotic (%)” value [5] was 53%, the “Population Fragmented Nuclei (%)” value [5] was 9% and the “Population Healthy Nuclei (%)” value [5] was 44%. For the same compound, the “Population Hoechst High Intensity Objects (%)” value [5] was 12%, the “Population Membrane Permeable-Phenotype (%)” value [5] was 2% and the “Population Mitochondria Different-Phenotype (%)” value [5] was 77%. For the same compound, the “Population Mitotic Cells (%)” value [5] was 46%, the “Population Normal (%)” value [5] was 87% and the “Population Pyknosed Nuclei (%)” value [5] was 46%. The “Population Tubulin-Different-Phenotype (%)” value [5] was 40%, the “Total Cell Count” value [5] was 310 and the “Population Apoptotic (%)” value [6] was 16%. The “Population Fragmented Nuclei (%)” value [6] was 3%, the “Population Healthy Nuclei (%)” value [6] was 60% and the “Population Hoechst High Intensity Objects (%)” value [6] was 4%. For the same compound, the “Population Membrane Permeable-Phenotype (%)” value [6] was 3%, the “Population Mitochondria Different-Phenotype (%)” value [6] was 22% and the “Population Mitotic Cells (%)” value [6] was 83%. The “Population Normal (%)” value [6] was 95%, the “Population Pyknosed Nuclei (%)” value [6] was 36% and the “Population Tubulin-Different-Phenotype (%)” value [6] was 38%. For the same compound, the “Total Cell Count” value [6] was 272, the “Population Apoptotic (%)” value [7] was 61% and the “Population Fragmented Nuclei (%)” value [7] was 15%. The “Population Healthy Nuclei (%)” value [7] was 12%, the “Population Hoechst High Intensity Objects (%)” value [7] was 16% and the “Population Membrane Permeable-Phenotype (%)” value [7] was 0%. For the same compound, the “Population Mitochondria Different-Phenotype (%)” value [7] was 100%, the “Population Mitotic Cells (%)” value [7] was 38% and the “Population Normal (%)” value [7] was 83%. The “Population Pyknosed Nuclei (%)” value [7] was 71%, the “Population Tubulin-Different-Phenotype (%)” value [7] was 100% and the “Total Cell Count” value [7] was 206. For the same compound, the “Population Apoptotic (%)” value [8] was 60%, the “Population Fragmented Nuclei (%)” value [8] was 7% and the “Population Healthy Nuclei (%)” value [8] was 22%. The “Population Hoechst High Intensity Objects (%)” value [8] was 2%, the “Population Mitotic Cells (%)” value [8] was 39% and the “Population Normal (%)” value [8] was 97%. The “Population Pyknosed Nuclei (%)” value [8] was 69%, the “Total Cell Count” value [8] was 186 and the “Population Apoptotic (%)” value [9] was 30%. The “Population Fragmented Nuclei (%)” value [9] was 17%, the “Population Healthy Nuclei (%)” value [9] was 42% and the “Population Hoechst High Intensity Objects (%)” value [9] was 9%. For the same compound, the “Population Membrane Permeable-Phenotype (%)” value [9] was 2%, the “Population Mitochondria Different-Phenotype (%)” value [9] was 44% and the “Population Mitotic Cells (%)” value [9] was 70%. The “Population Normal (%)” value [9] was 90%, the “Population Pyknosed Nuclei (%)” value [9] was 40% and the “Population Tubulin-Different-Phenotype (%)” value [9] was 45%. For the same compound, the “Total Cell Count” value [9] was 384, the “Population Apoptotic (%)” value [10] was 14% and the “Population Fragmented Nuclei (%)” value [10] was 7%. For the same compound, the “Population Healthy Nuclei (%)” value [10] was 77%, the “Population Hoechst High Intensity Objects (%)” value [10] was 3% and the “Population Membrane Permeable-Phenotype (%)” value [10] was 3%. For the same compound, the “Population Mitochondria Different-Phenotype (%)” value [10] was 6%, the “Population Mitotic Cells (%)” value [10] was 85% and the “Population Normal (%)” value [10] was 96%. For the same compound, the “Population Pyknosed Nuclei (%)” value [10] was 15%, the “Population Tubulin-Different-Phenotype (%)” value [10] was 26% and the “Total Cell Count” value [10] was 477. For the same compound, the “Population Apoptotic (%)” value [11] was 68%, the “Population Fragmented Nuclei (%)” value [11] was 24% and the “Population Healthy Nuclei (%)” value [11] was 20%. The “Population Hoechst High Intensity Objects (%)” value [11] was 17%, the “Population Membrane Permeable-Phenotype (%)” value [11] was 0% and the “Population Mitochondria Different-Phenotype (%)” value [11] was 100%. For the same compound, the “Population Mitotic Cells (%)” value [11] was 31%, the “Population Normal (%)” value [11] was 82% and the “Population Pyknosed Nuclei (%)” value [11] was 55%. The “Population Tubulin-Different-Phenotype (%)” value [11] was 93%, the “Total Cell Count” value [11] was 186 and the “Population Apoptotic (%)” value [12] was 61%. The “Population Fragmented Nuclei (%)” value [12] was 8%, the “Population Healthy Nuclei (%)” value [12] was 29% and the “Population Hoechst High Intensity Objects (%)” value [12] was 8%. For the same compound, the “Population Mitochondria Different-Phenotype (%)” value [12] was 94%, the “Population Mitotic Cells (%)” value [12] was 38% and the “Population Normal (%)” value [12] was 91%. The “Population Pyknosed Nuclei (%)” value [12] was 62%, the “Population Tubulin-Different-Phenotype (%)” value [12] was 96% and the “Total Cell Count” value [12] was 185.
